Screening data as filed in PubChem BioAssay.
CAL PDZ FP-1 – blocks peptide binding to human CAL PDZ domain; Q9HD26; purified CAL PDZ, TMR-peptide fluorescence polarization, 1 h; inhibition, % at 20 µM; hit rate 0.02% among 330,000;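 active means highest replicate inhibition of at least 40%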
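material = purified tagged CAL PDZ domain construct (CerCALP) | compound dosing = 20 µM, one dose | times = 1 h at RT | measured by = fluorescence polarization from S- and P-plane intensities, G-factor corrected | read-out = inhibition from polarization loss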
SR-BI HDL uptake – mouse SR-BI HDL lipid transfer inhibition. inhibition, % at 12.5 µM. hit rate 0.96% among 320,000. AID 488896. Q61009. ldlA[mSR-BI] CHO cells, DiI-HDL uptake fluorescence, 3 h;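 active means mean replicate inhibition of at least 70% and a set share of replicates each scoring 70 or more; inconclusive means meets just one of the two criteria; inactive means fails both criteria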
Target sequence (Q61009 whole entry, looked up): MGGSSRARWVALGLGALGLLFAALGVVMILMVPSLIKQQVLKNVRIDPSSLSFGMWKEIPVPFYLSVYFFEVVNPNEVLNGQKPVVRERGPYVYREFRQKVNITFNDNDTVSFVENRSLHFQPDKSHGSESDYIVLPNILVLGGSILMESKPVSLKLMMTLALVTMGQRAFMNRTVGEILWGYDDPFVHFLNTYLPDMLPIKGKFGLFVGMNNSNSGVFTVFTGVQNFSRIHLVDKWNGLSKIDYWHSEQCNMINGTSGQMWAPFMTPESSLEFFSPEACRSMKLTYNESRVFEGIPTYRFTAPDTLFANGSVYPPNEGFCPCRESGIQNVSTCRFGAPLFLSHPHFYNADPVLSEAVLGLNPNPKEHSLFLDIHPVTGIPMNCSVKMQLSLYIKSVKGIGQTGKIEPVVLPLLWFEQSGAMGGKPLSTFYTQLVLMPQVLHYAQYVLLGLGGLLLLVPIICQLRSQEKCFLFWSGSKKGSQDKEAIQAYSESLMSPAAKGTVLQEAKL
ARNT TACC3 PPI – ARNT/TACC3 interaction disruption. hit rate 0.66% among 390,000. AID 623870. Q9Y6A5. inhibition, % at 9.99 µM. AlphaScreen His-ARNT PAS-B/GST-TACC3 binding, luminescence; TACC3 fragment carries E629A point mutation;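 active means mean inhibition of replicates at least 50% and at least half of replicates each reaching 50%; inconclusive means half or more replicates reach 50% but mean below 50%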
SR-BI DiI-HDL act – SR-BI HDL lipid transfer activation; CHO ldlA[mSR-BI] cells, DiI-HDL uptake fluorescence, 3 h; 100 = double the neutral-control signal; activation, % at 12.5 µM; hit rate 0.096% among 320,000;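 active means mean replicate activation of at least 60% and every replicate at or above 60%; inconclusive means mean or all-replicate condition met, but not both; inactive means mean below 60% and not all replicates reaching 60%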
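Assay system: LDL receptor-deficient CHO ldlA cells overexpressing murine SR-BI / Medium: BSA-supplemented, HEPES-buffered Ham's F12, pH 7.4 / Probe or stimulus: DiI-labelled HDL at 10 µg/mL final / Timing: compound with DiI-HDL co-incubation, 3 h at 37 °C / Technique: bottom-read cell fluorescence after medium removal, ex 550/em 595 nm / Measure: HDL uptake via cellular fluorescence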
miR122 inh – inhibitors of miR-122 in Huh7 cells. Huh7 miR-122 Renilla luciferase sensor, 48 h; neutral wells = 0, positive control = 100. activation (reporter increase), % at 12.5 µM. hit rate 0.3% among 340,000;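 active means mean replicate activation score at least 90 and every replicate individually at or above 90; inconclusive means only one of the two criteria met; inactive means neither criterion met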;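 further: higher luciferase means less miR-122 activity so hits act as miR-122 inhibitors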
CAL PDZ FP-2 – inhibitors of human CAL PDZ peptide binding. inhibition, % at 24.9 µM. Q9HD26. purified CAL PDZ, TMR-peptide fluorescence polarization, 1 h. hit rate 0.92% among 300,000;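 active means mean inhibition of at least 30% with at least half of replicates also reaching 30%; inconclusive means no clear call, values can overlap the other calls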
DiI quencher – counter-screen for SR-BI lipid transfer inhibitors: DiI fluorescence quenchers | AID 540326 | hit rate 20% among 470 | cell-free DiI-HDL fluorescence quenching, 30 min | AC50, µM (doses to about 35 µM) | shares compounds with SR-BI HDL uptake;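 active means quenching, a falling signal, with AC50 below a set limit tied to the top valid dose, actives reach about 32 µM in these data; inconclusive means no clear call, values can overlap the other calls; inactive means rising signal, and the rest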
Numbers stand for hits; - = inactive; ? = inconclusive; . = no result given. A selection: hits, their analogues and other compounds. The true share with any hit is near 2.1%.

SMILES	CAL PDZ FP-1	SR-BI HDL uptake	ARNT TACC3 PPI	SR-BI DiI-HDL act	miR122 inh	CAL PDZ FP-2	DiI quencher
CCC(=O)Nc1ccccc1-c1nnn(CC(=O)N2c3ccccc3CC2C)n1 (stereo not drawn)	-	-	-	-	-	-	-
Cc1ccc(-c2nnc(N3CCC(C)CC3)c3ccccc23)cc1C	-	92	-	-	.	-	-
Cc1ccccc1C(=O)N1CCc2cc(-c3nc(NC(=O)Cc4ccc5c(c4)OCO5)sc3C)ccc21	-	-	-	-	-	-	-
CCC1CN(C(=O)N2CCC(C(=O)NCc3ccccc3OC)CC2)c2cc(C)ccc2O1 (stereo not drawn)	-	81	-	-	-	-	-
Cc1noc(C)c1NC(=O)N(C)C[C@H]1Oc2c(NS(C)(=O)=O)cccc2C(=O)N([C@@H](C)CO)C[C@H]1C	.	.	.	.	-	.	.
Cc1ccccc1C(=O)NC1CC2CCCC(C1)N2C(=O)Nc1ccccc1 (stereo not drawn)	-	-	-	-	-	-	-
Cc1cc2nc(-c3ccccn3)c(-c3ccccn3)nc2cc1C	-	-	-	-	.	-	.
COc1ccccc1NC(=O)CN1CCN(CC(=O)Nc2ccc(OCc3ccccc3)cc2)CC1	-	-	-	-	-	-	-
CCCNC(=O)N1[C@@H]2c3ccc(-c4ccccc4OC)c(=O)n3C[C@H]1[C@H](CO)[C@H]2C(=O)NCC	.	.	-	.	.	.	.
C/C(=N\Nc1nc2ccccc2s1)c1cccs1	-	-	-	-	-	-	.
CCCCc1nnc(NC(=O)c2ccc(OCc3c(C)noc3C)cc2)s1	-	75	-	-	.	-	-
Cc1ccc(C)c(NC(=O)C(CC(=O)O)C2CCCO2)c1 (stereo not drawn)	-	77	-	-	-	-	-
COc1cc2c(cc1OC)-c1cc(OCc3ccccc3Cl)nc(=O)n1CC2	-	78	-	-	-	.	-
CN(Cc1cc(Cl)cc(Cl)c1O)Cc1c(O)ccc2ccccc12	-	103	-	-	.	-	1.9µM
COc1ccc([C@H]2/C=C\CN(S(=O)(=O)c3cccc4cccnc34)[C@@H](C)C(=O)N2Cc2ccc(F)cc2)cc1	-	-	-	-	-	-	-
CCCC#Cc1ccc2c(c1)O[C@H](CN(C)C(=O)Nc1ccccc1F)[C@@H](C)CN([C@H](C)CO)S2(=O)=O	.	.	-	.	-	.	.
Cc1cc2oc(=O)cc(-c3ccccc3)c2c(C)c1-c1ccc(C(F)(F)F)cc1	-	?	-	-	-	-	-
O=S(=O)(Nc1cccc(S(=O)(=O)N2CCCC2)c1)c1ccc(Br)cc1	.	.	.	.	-	.	.
CCN(CC)C(=O)c1cccc(NC(=O)c2cc(C3CC3)nc3c2cnn3C(C)C)c1	-	78	-	-	-	-	-
C[C@H](CO)N1C[C@H](C)[C@@H](CN(C)C(=O)CCCN(C)C)OCCCC[C@H](C)Oc2ccc(NC(=O)Nc3ccc(F)cc3)cc2C1=O	.	.	-	.	-	.	.
COc1ccccc1NC(=O)CN1CCN(CC(=O)Nc2ccc(C)c(F)c2)CC1	-	104	-	-	-	-	-
COc1cccc(-c2nnc(SC(C(=O)c3c[nH]c4ccccc34)c3ccccc3)n2C)c1 (stereo not drawn)	-	75	-	-	.	-	-
COc1ccc(CNC(=O)C(c2ccc(C)cc2)N(Cc2cccs2)C(=O)c2ccc3c(c2)OCCO3)cc1 (stereo not drawn)	-	-	-	-	-	-	-
COCc1cc(=O)oc2cc(NC(=O)c3ccc(C(C)(C)C)cc3)ccc12	-	?	-	-	-	-	-
CCCCC(=O)Nc1nnc(-c2ccco2)o1	-	-	-	-	.	-	.
SMILES	CAL PDZ FP-1	SR-BI HDL uptake	ARNT TACC3 PPI	SR-BI DiI-HDL act	miR122 inh	CAL PDZ FP-2	DiI quencher
O=C(NNC(=O)c1ccccc1O)c1ccc(S(=O)(=O)Nc2ccccc2)cc1	-	113	-	-	-	-	0.4µM
Cn1cc(S(=O)(=O)N2CCN(c3ccccc3F)CC2)c(=O)n(C)c1=O	-	-	-	-	.	-	.
O=S(=O)(c1ccccc1)c1cnc(-c2ccccc2)nc1N1CCCCC1	-	?	-	-	.	-	-
CNc1nc(-c2ccc3c(c2)CCN3C(=O)c2ccc(F)cc2)cs1	-	-	-	-	-	-	-
CCC(C)NC(=O)Cn1cc(S(=O)(=O)N2CCN(c3ccccc3F)CC2)c2ccccc2c1=O (stereo not drawn)	-	87	-	-	.	-	-
CCOc1ccccc1COC(=O)c1cccc(-n2cnnn2)c1	-	72	-	-	-	-	-
CCNC(=O)c1c(NC(=O)c2cc(-c3cc(C)cc(C)c3O)n[nH]2)sc2c1CCCC2	-	?	-	-	-	-	-
O=C(c1cccnc1)N1CCCCN2[C@H](CO)[C@@H](c3ccc(C#Cc4ccccc4)cc3)[C@H]2C1	.	.	-	.	-	.	.
COc1cc(C(=O)Nc2ccc3c(c2)OCO3)ccc1OCc1c(C)noc1C	-	-	-	-	.	.	.
COc1ccc(-c2cc(C(F)(F)F)nc(SCCC(=O)N3CCN4CCCC4C3)n2)cc1 (stereo not drawn)	-	?	-	-	-	-	-
CC(=O)Oc1ccc(C(=O)Cc2ccc3ccccc3n2)c(O)c1C	-	?	-	-	.	-	-
C[C@@H]1CN([C@@H](C)CO)S(=O)(=O)c2ccc(C3=CCCC3)cc2O[C@H]1CN(C)C	.	.	-	.	-	.	.
CCc1cc(CNC(=O)C2CCC(=O)N(CCc3cccc(F)c3)C2)on1 (stereo not drawn)	-	-	-	-	.	.	-
CO[C@@H]1CN(C)C(=O)c2cc(NC(=O)c3ccccc3)ccc2OC[C@@H](C)N(C)C[C@@H]1C	.	.	-	.	-	.	.
O=C(Nc1nc(NC(=O)c2ccco2)n(-c2ccccc2)n1)c1ccccc1	-	122	56	-	-	-	2µM
CCOC(=O)C1CCN(C(=O)Cn2cnc3sc(C)c(S(=O)(=O)N4CCC(C)CC4)c3c2=O)CC1	-	?	-	-	.	-	-
CCC1CN(C(=O)N2CCC(C(=O)NCc3ccccc3OC)CC2)c2ccccc2O1 (stereo not drawn)	-	-	-	-	-	-	.
